# Laboratory results from the RNAGym collection of RNA variant scans (doi:10.1038/s41586-018-0170-7).
# B1: tRNA (parent)
# chain: GUUCCGUUGGCGUAAUGGUAACGCGUCUCCCUCCUAAGGAGAAGACUGCGGGUUCGAGUCCCGUACGGAACG
# Variants of: B1
# Experiment: yeast fitness, log relative to wild type (ln ratio); higher = fitter; tRNA-Arg(CCU), competitive growth, 37 C, 1 M NaCl
# Method in brief: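 A combinatorial tRNA-Arg(CCU) variant library was carried on a HIS3 centromeric plasmid in BY4742 lacking the chromosomal gene, from two independent transformations. Pools grew 4 generations in SC-HIS at 30 °C, then ~6.5 generations (~26.5 h) in SC-HIS 1M NaCl at 37 °C, with three outputs per input. Variants were counted by 125 bp paired-end Illumina sequencing. Fitness is ln of each genotype's generations (OD-scaled log2 output/input frequency, inverse-variance weighted across replicates) over the wild-type's.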
row,Variant,yeast fitness (ln)
1,GCUCCUUUGGCGUAAUGGUAACGCGUCUCCCUCCUAAGGAGACGACUGCGGGUUCGAGUCCCGUAAGGAUCG [U2C G6U A43C C66A A70U],-0.168
2,GGUCCGUUGGCGUAAUGGUAACGCGUCUCCCUCCUAAGGAGACGACUGCGGGUUCGAGUCCCGUACGGAGCG [U2G A43C A70G],-0.182
3,AUUCCGUUGGCGUAAUGGUAACGCGUUUCCCUCCUAAGGAGAAGAUUGCGGGUUCGAGUCCCGUAAGGAUUG [G1A C27U C46U C66A A70U C71U],-0.208
4,GGUCCGUUGGCGUAAUGGUAACGCGUUUCCCUCCUAAGGAGACGACUGCGGGUUCGAGUCCCGUACGGGUCG [U2G C27U A43C A69G A70U],-0.267
5,GCUCCGUUGGCGUAAUGGUAACGCGUUUCCCUCCUAAGGAGACGAUUGCGGGUUCGAGUCCCGUAUGGGGUG [U2C C27U A43C C46U C66U A69G A70G C71U],-0.216
6,GGUCCAUUGGCGUAAUGGUAACGCGUUUCCCUCCUAAGGAGACGAUUGCGGGUUCGAGUCCCGUAUGGAGUG [U2G G6A C27U A43C C46U C66U A70G C71U],-0.194
7,AGUCCAUUGGCGUAAUGGUAACGCGUUUCCCUCCUAAGGAGAAGACUGCGGGUUCGAGUCCCGUAUGGAGUG [G1A U2G G6A C27U C66U A70G C71U],-0.309
8,AUUCCAUUGGCGUAAUGGUAACGCGUUUCCCUCCUAAGGAGACGAUUGCGGGUUCGAGUCCCGUAUGGGUUG [G1A G6A C27U A43C C46U C66U A69G A70U C71U],-0.477
9,GCUCCAUUGGCGUAAUGGUAACGCGUUUCCCUCCUAAGGAGAAGAUUGCGGGUUCGAGUCCCGUAAGGAUUG [U2C G6A C27U C46U C66A A70U C71U],-0.172
10,GCUCCGUUGGCGUAAUGGUAACGCGUCUCCCUCCUAAGGAGAAGAUUGCGGGUUCGAGUCCCGUAAGGAGUG [U2C C46U C66A A70G C71U],-0.168
11,GCUCCUUUGGCGUAAUGGUAACGCGUCUCCCUCCUAAGGAGAAGACUGCGGGUUCGAGUCCCGUAAGGAAUG [U2C G6U C66A C71U],-0.294
12,GUUCCUUUGGCGUAAUGGUAACGCGUUUCCCUCCUAAGGAGACGAUUGCGGGUUCGAGUCCCGUAUGGAACG [G6U C27U A43C C46U C66U],-0.271
13,ACUCCUUUGGCGUAAUGGUAACGCGUUUCCCUCCUAAGGAGAAGACUGCGGGUUCGAGUCCCGUAAGGGGUG [G1A U2C G6U C27U C66A A69G A70G C71U],-0.137
14,GUUCCGUUGGCGUAAUGGUAACGCGUCUCCCUCCUAAGGAGACGAUUGCGGGUUCGAGUCCCGUAUGGGUCG [A43C C46U C66U A69G A70U],-0.121
15,AGUCCGUUGGCGUAAUGGUAACGCGUCUCCCUCCUAAGGAGAAGAUUGCGGGUUCGAGUCCCGUACGGGGUG [G1A U2G C46U A69G A70G C71U],-0.457
16,AGUCCGUUGGCGUAAUGGUAACGCGUUUCCCUCCUAAGGAGAAGAUUGCGGGUUCGAGUCCCGUAUGGAUUG [G1A U2G C27U C46U C66U A70U C71U],-0.434
17,AUUCCUUUGGCGUAAUGGUAACGCGUUUCCCUCCUAAGGAGACGACUGCGGGUUCGAGUCCCGUAAGGGUUG [G1A G6U C27U A43C C66A A69G A70U C71U],-0.281
18,GCUCCUUUGGCGUAAUGGUAACGCGUUUCCCUCCUAAGGAGAAGACUGCGGGUUCGAGUCCCGUACGGGGUG [U2C G6U C27U A69G A70G C71U],-0.157
19,AUUCCAUUGGCGUAAUGGUAACGCGUCUCCCUCCUAAGGAGACGACUGCGGGUUCGAGUCCCGUAUGGGAUG [G1A G6A A43C C66U A69G C71U],-0.811

row,Variant,yeast fitness (ln)
1,ACUCCGUUGGCGUAAUGGUAACGCGUCUCCCUCCUAAGGAGACGACUGCGGGUUCGAGUCCCGUAAGGAUUG [G1A U2C A43C C66A A70U C71U],-0.285
2,AUUCCUUUGGCGUAAUGGUAACGCGUCUCCCUCCUAAGGAGACGACUGCGGGUUCGAGUCCCGUAAGGAGUG [G1A G6U A43C C66A A70G C71U],-0.517
3,GUUCCAUUGGCGUAAUGGUAACGCGUCUCCCUCCUAAGGAGAAGACUGCGGGUUCGAGUCCCGUAUGGGAUG [G6A C66U A69G C71U],-0.085
4,GCUCCGUUGGCGUAAUGGUAACGCGUCUCCCUCCUAAGGAGACGAUUGCGGGUUCGAGUCCCGUAUGGGAUG [U2C A43C C46U C66U A69G C71U],-0.25
5,AGUCCUUUGGCGUAAUGGUAACGCGUCUCCCUCCUAAGGAGACGAUUGCGGGUUCGAGUCCCGUACGGAAUG [G1A U2G G6U A43C C46U C71U],-0.335
6,AGUCCUUUGGCGUAAUGGUAACGCGUUUCCCUCCUAAGGAGAAGACUGCGGGUUCGAGUCCCGUAAGGAUUG [G1A U2G G6U C27U C66A A70U C71U],-0.168
7,AUUCCGUUGGCGUAAUGGUAACGCGUUUCCCUCCUAAGGAGAAGACUGCGGGUUCGAGUCCCGUACGGGGUG [G1A C27U A69G A70G C71U],-0.322
8,AGUCCUUUGGCGUAAUGGUAACGCGUCUCCCUCCUAAGGAGAAGACUGCGGGUUCGAGUCCCGUAUGGAAUG [G1A U2G G6U C66U C71U],-0.249
9,GGUCCUUUGGCGUAAUGGUAACGCGUCUCCCUCCUAAGGAGAAGAUUGCGGGUUCGAGUCCCGUAUGGAGUG [U2G G6U C46U C66U A70G C71U],-0.152
10,GGUCCUUUGGCGUAAUGGUAACGCGUCUCCCUCCUAAGGAGAAGACUGCGGGUUCGAGUCCCGUACGGGUUG [U2G G6U A69G A70U C71U],-0.26
11,AUUCCGUUGGCGUAAUGGUAACGCGUUUCCCUCCUAAGGAGAAGAUUGCGGGUUCGAGUCCCGUAUGGAAUG [G1A C27U C46U C66U C71U],-0.454
12,AUUCCUUUGGCGUAAUGGUAACGCGUCUCCCUCCUAAGGAGACGACUGCGGGUUCGAGUCCCGUAAGGAAUG [G1A G6U A43C C66A C71U],-0.0965
13,ACUCCGUUGGCGUAAUGGUAACGCGUUUCCCUCCUAAGGAGAAGAUUGCGGGUUCGAGUCCCGUAUGGAACG [G1A U2C C27U C46U C66U],-0.144
14,AGUCCUUUGGCGUAAUGGUAACGCGUCUCCCUCCUAAGGAGAAGACUGCGGGUUCGAGUCCCGUAAGGGGUG [G1A U2G G6U C66A A69G A70G C71U],-0.325
15,GCUCCUUUGGCGUAAUGGUAACGCGUCUCCCUCCUAAGGAGACGACUGCGGGUUCGAGUCCCGUAUGGGAUG [U2C G6U A43C C66U A69G C71U],-0.454
16,AUUCCAUUGGCGUAAUGGUAACGCGUUUCCCUCCUAAGGAGACGACUGCGGGUUCGAGUCCCGUAUGGAUCG [G1A G6A C27U A43C C66U A70U],-0.304
17,ACUCCAUUGGCGUAAUGGUAACGCGUCUCCCUCCUAAGGAGACGACUGCGGGUUCGAGUCCCGUAUGGGGUG [G1A U2C G6A A43C C66U A69G A70G C71U],-0.0387
18,GUUCCUUUGGCGUAAUGGUAACGCGUUUCCCUCCUAAGGAGACGAUUGCGGGUUCGAGUCCCGUAUGGAGUG [G6U C27U A43C C46U C66U A70G C71U],-0.378
